This is a sample that favours compounds with a hit; in the whole collection about 2.9% have one here.
Beta2AR agonist: beta2AR agonists driving receptor internalization, primary screen, cell-based, FAP fluorogen, flow cytometry; Am2.2-beta2AR cells; 0.43% of 340,000 active; Beta-2 adrenergic receptor (Homo sapiens), P07550; response, % (concentration not given with the values);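 active means response above a set limit, near 3 SD of response in nonfluorescent compounds, cut at about 42% in these data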
Target sequence (P07550 whole entry, looked up): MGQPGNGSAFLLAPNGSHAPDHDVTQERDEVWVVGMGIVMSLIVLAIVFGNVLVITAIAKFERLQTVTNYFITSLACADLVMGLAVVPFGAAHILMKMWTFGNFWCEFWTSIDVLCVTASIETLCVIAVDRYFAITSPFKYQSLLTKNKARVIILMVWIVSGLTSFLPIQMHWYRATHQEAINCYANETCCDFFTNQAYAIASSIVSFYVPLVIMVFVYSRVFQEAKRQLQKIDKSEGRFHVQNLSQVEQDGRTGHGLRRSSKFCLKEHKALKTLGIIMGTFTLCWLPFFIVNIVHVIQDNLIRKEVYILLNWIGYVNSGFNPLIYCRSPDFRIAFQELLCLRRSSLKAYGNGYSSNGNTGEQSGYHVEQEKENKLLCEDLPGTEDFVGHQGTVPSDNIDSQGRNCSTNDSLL
MEKK3 PB1 HTS: modulators of MEKK3-MEK5 PB1 binding, primary screen, biochemical, wildtype MEKK3, multiplex bead flow cytometry, Alexa488-MEK5; binding response (% of control), % at 10 µM; Mitogen-activated protein kinase kinase kinase 3 (Homo sapiens), Q99759; bead-based flow cytometry, Alexa488-MEK5 binding to MEKK3; actives lie on both sides; 0 = blocked by unlabeled MEK5, 100 = vehicle; 1.4% of 290,000 active;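 active means binding response more than 3 SD above or below the average of its plate-row segment, actives on both sides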;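 further: Alexa488 bead fluorescence after subtracting the streptavidin-only scavenger bead signal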
MEKK2 mut-MEK5: MEK5 binding signal on mutant MEKK2 PB1, primary screen, biochemical, multiplex bead flow cytometry, Alexa488-MEK5; AID 1530, 2009; percent response, % at 10 µM; 0.35% of 290,000 active; Alexa488-MEK5 binding to MEKK2 mutant; in the data active means percent response above about 24%, passing the limit was not always enough
MEKK2 WT-MEK5: modulators of MEK5 binding to wildtype MEKK2, primary screen, biochemical, multiplex bead flow cytometry, Alexa488-MEK5; Mitogen-activated protein kinase kinase kinase 2 (Homo sapiens), Q9Y2U5; Alexa488-MEK5 binding to MEKK2 WT; actives lie on both sides; binding response (% of control), % at 10 µM; 1.1% of 290,000 active; in the data active means binding response below about 67% or above about 130%
Dynein transport: inhibitors of GR-EGFP nuclear translocation, primary screen, dynein cargo transport inhibitor project, imaging, high-content, 3617.4 mouse cells; z-score, hits read low; test concentration mostly 20 µM; stimulated with dexamethasone, 1 µM; stronger effect = lower value; 0.47% of 220,000 active;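 active means plate z-score of nuclear minus cytoplasmic receptor signal below a set negative limit, without overly bright fluorescence or cell loss, cut at about -3.5 in these data, passing the limit was not always enough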;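 further: z-score of nuclear minus cytoplasmic ring GR-EGFP intensity difference per well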
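medium = tetracycline-free induction medium containing charcoal-stripped FBS | probe or stimulus = dexamethasone, 1.0 µM final | timing = 48 h induction, then 1 h compound, then 30 min agonist, 37 °C | detection = automated 10x imaging of fixed Hoechst-stained cells | read-out basis = nuclear versus cytoplasmic GR-EGFP signal, averaged per well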
ATG4B inhibitor: ATG4B protease inhibitors, primary screen, biochemical, fluorescence, uHTS; Cysteine protease ATG4B (Homo sapiens), Q9Y4P1; 0.51% of 340,000 active; ATG4B cleavage of LC3-PLA2, NBD-HPC fluorescence, 1 h; inhibition, % at 8.33 µM; AID 504462, 2011; in the data active means inhibition above about 40%
* = called active by the depositor; ! = not confirmed by another sample; [ ] = dose if it differs, or a comment.

Screening CN(C)S(=O)(=O)c1ccc(NC(=O)C2COc3ccccc3O2)cc1 (stereo unspecified) returned Beta2AR agonist 5, MEKK3 PB1 HTS 92, MEKK2 mut-MEK5 -3, MEKK2 WT-MEK5 95, Dynein transport -0.21 and ATG4B inhibitor -3.
Screening Nc1nc(C23CC4CCC(CC(C4)C2)C3)cs1 returned Beta2AR agonist -5, MEKK3 PB1 HTS 84, MEKK2 mut-MEK5 -3, MEKK2 WT-MEK5 86, Dynein transport -0.18 and ATG4B inhibitor 5.
Screening O=C(Oc1ccc(Br)cc1C(=O)/C=C/c1ccccc1F)c1ccco1 returned Beta2AR agonist 58*, Dynein transport -5.8* and ATG4B inhibitor 2.
Screening COc1ccc2c(c1)C(=NNC(=O)c1ccccn1)c1cc(OC)ccc1-2 returned Beta2AR agonist 43*, MEKK3 PB1 HTS 93, MEKK2 mut-MEK5 -1, MEKK2 WT-MEK5 94, Dynein transport 0.11 and ATG4B inhibitor -13.
`O=C(CSc1nnc(CCCOc2ccc(Cl)cc2Cl)o1)Nc1ccc(C(=O)O)cc1` gave Beta2AR agonist 7, MEKK3 PB1 HTS 106, MEKK2 mut-MEK5 -2, MEKK2 WT-MEK5 98, Dynein transport -0.41 and ATG4B inhibitor -1.
`O=C(C#Cc1cccc([N+](=O)[O-])c1)c1ccccc1` gave Beta2AR agonist 88*, MEKK3 PB1 HTS 98, MEKK2 mut-MEK5 1, MEKK2 WT-MEK5 101 and Dynein transport -0.98.
Cc1ccccc1N1CCN(C2=NC(=O)/C(=C/c3cn[nH]c3-c3ccccc3)S2)CC1 was read as Beta2AR agonist 48*, MEKK3 PB1 HTS 94, MEKK2 mut-MEK5 -3, MEKK2 WT-MEK5 93, Dynein transport 0.12 and ATG4B inhibitor -3.
For CCN(CC)c1ccc(C(=C2C=CC(=[N+](CC)CC)C=C2)c2ccccc2)cc1 the results were Beta2AR agonist 59* and ATG4B inhibitor 9.
CC1(C)Cc2c(sc(NC(=O)c3ccc(C(=O)c4ccccc4)cc3)c2C(N)=O)C(C)(C)N1 was read as Beta2AR agonist 26, MEKK3 PB1 HTS 106, MEKK2 mut-MEK5 22, MEKK2 WT-MEK5 150* and ATG4B inhibitor 6.
For CC(C)(C)C(=O)Cn1ncc(N2CCOCC2)c(Br)c1=O the results were Beta2AR agonist -4, MEKK3 PB1 HTS 102, MEKK2 mut-MEK5 3, MEKK2 WT-MEK5 99, Dynein transport -0.9 and ATG4B inhibitor -12.
Cc1cccc(C)c1OCC(=O)OCC(=O)Nc1ccc(Cl)cn1 was read as Beta2AR agonist 0 and ATG4B inhibitor 10.
For CC1CC(C)(C)CC2(C1)NC(=O)N(CC(=O)N(C)Cc1nc3ccccc3c(=O)[nH]1)C2=O (stereo unspecified) the results were Beta2AR agonist 0 and ATG4B inhibitor -2.
COc1ccc(/C=N/NC(=O)NC23CC4CC(CC(C4)C2)C3)c(OC)c1 was read as Beta2AR agonist 0, MEKK3 PB1 HTS 102, MEKK2 mut-MEK5 0, MEKK2 WT-MEK5 97 and ATG4B inhibitor 1.
Screening S=C(Nc1ccc(Cl)cc1)c1nc2ccccc2[nH]1 returned Beta2AR agonist -3, MEKK3 PB1 HTS 128*, MEKK2 mut-MEK5 0, MEKK2 WT-MEK5 110, Dynein transport 0.74 and ATG4B inhibitor 0.
`COc1ccc(SCCCn2c(=O)c3c(ncn3C)n(C)c2=O)cc1` gave Beta2AR agonist 0, MEKK3 PB1 HTS 97, MEKK2 mut-MEK5 0, MEKK2 WT-MEK5 98 and ATG4B inhibitor -2.
`CC(=O)N1CCN(C(=O)c2ccc(NS(=O)(=O)c3ccc4c(c3)OCCO4)cc2)CC1` gave Beta2AR agonist 0 and ATG4B inhibitor 0.
`COc1cc(/C=C/C(=O)c2ccc(Cl)s2)cc(OC)c1O` gave Beta2AR agonist -3, MEKK3 PB1 HTS 100, MEKK2 mut-MEK5 1, MEKK2 WT-MEK5 98, Dynein transport -4* and ATG4B inhibitor -4.
Nc1nnc(SCC(=O)NCCOc2ccccc2)s1 was read as Beta2AR agonist 0, MEKK3 PB1 HTS 86, MEKK2 mut-MEK5 10, MEKK2 WT-MEK5 89, Dynein transport 0.27 and ATG4B inhibitor 5.
COc1ccc2sc(-c3ccc(SC)cc3)c(-c3ccc(O)cc3)c2c1 was read as Beta2AR agonist 53* and ATG4B inhibitor 9.
`C=CCOC(=O)C1=C(C)NC(SCC(=O)NC(=O)OCC)=C(C#N)C1c1cccnc1` (stereo unspecified) gave Beta2AR agonist 57*!, MEKK3 PB1 HTS 102, MEKK2 mut-MEK5 3, MEKK2 WT-MEK5 99, Dynein transport 0.6 and ATG4B inhibitor -10.
Screening CCCCCCCNC(=O)C1(CC2CC(c3ccc(Cl)cc3)=NO2)CCN(C(=O)Cc2ccc(F)cc2)CC1 (stereo unspecified) returned Beta2AR agonist -7, MEKK3 PB1 HTS 101, MEKK2 mut-MEK5 2, MEKK2 WT-MEK5 98 and ATG4B inhibitor -20.
Screening CCCc1cc(C(=O)Nc2cccc(Cl)c2C)no1 returned Beta2AR agonist 6, MEKK3 PB1 HTS 96, MEKK2 mut-MEK5 -6, MEKK2 WT-MEK5 94 and ATG4B inhibitor 11.
Screening CCOc1cc(C(=S)N2CCOCC2)ccc1OC returned Beta2AR agonist 0, MEKK3 PB1 HTS 99, MEKK2 mut-MEK5 0, MEKK2 WT-MEK5 95, Dynein transport 0.18 and ATG4B inhibitor -5.
Screening CNC(CC(=O)c1ccc([N+](=O)[O-])cc1)C(Cl)(Cl)Cl (stereo unspecified) returned Beta2AR agonist 91*, MEKK3 PB1 HTS 101, MEKK2 mut-MEK5 1, MEKK2 WT-MEK5 98, Dynein transport -3.5* and ATG4B inhibitor -3.
O=C(O)c1cc(C2CC2)nn1-c1ccccc1 was read as Beta2AR agonist 1, MEKK3 PB1 HTS 103, MEKK2 mut-MEK5 2, MEKK2 WT-MEK5 103, Dynein transport -0.18 and ATG4B inhibitor -12.
`O=[N+]([O-])c1cc(CN2CCN(c3ccccc3)CC2)c(O)c2ncccc12` gave Beta2AR agonist 44*, MEKK3 PB1 HTS 99, MEKK2 mut-MEK5 0, MEKK2 WT-MEK5 103, Dynein transport -0.34 and ATG4B inhibitor 2.
`CC(C)OC(=O)c1c2c(n3ccccc13)C(=O)c1ccccc1C2=O` gave Beta2AR agonist 19, MEKK3 PB1 HTS 94, MEKK2 mut-MEK5 -46, MEKK2 WT-MEK5 35*[inhibitor], Dynein transport -0.79 and ATG4B inhibitor -10.
O=C(Cn1nc(C(F)F)cc1C(F)F)NNC(=S)Nc1ccc([N+](=O)[O-])cc1 was read as Beta2AR agonist -5, MEKK3 PB1 HTS 100, MEKK2 mut-MEK5 0, MEKK2 WT-MEK5 96, Dynein transport -0.76 and ATG4B inhibitor -2.

Screens deposited in PubChem by several laboratories.
